Our source for the IC50 and Drug uptake values is ChEMBL document CHEMBL1933030, “Conjugation of spermine enhances cellular uptake of the stapled peptide-based inhibitors of p53-Mdm2 interaction” (Bioorg Med Chem Lett, 2011).

In series [1] the target is Tumour suppressor p53/oncoprotein Mdm2 (Homo sapiens, UniProt Q00987). Kind of series: Inhibition of p53-MDM2 interaction by ELISA. The series is classed as protein assay. On the technique in general: In an ELISA, binding on a coated surface is turned into a signal by an enzyme label.
Sequence of Tumour suppressor p53/oncoprotein Mdm2 (P04637 whole entry): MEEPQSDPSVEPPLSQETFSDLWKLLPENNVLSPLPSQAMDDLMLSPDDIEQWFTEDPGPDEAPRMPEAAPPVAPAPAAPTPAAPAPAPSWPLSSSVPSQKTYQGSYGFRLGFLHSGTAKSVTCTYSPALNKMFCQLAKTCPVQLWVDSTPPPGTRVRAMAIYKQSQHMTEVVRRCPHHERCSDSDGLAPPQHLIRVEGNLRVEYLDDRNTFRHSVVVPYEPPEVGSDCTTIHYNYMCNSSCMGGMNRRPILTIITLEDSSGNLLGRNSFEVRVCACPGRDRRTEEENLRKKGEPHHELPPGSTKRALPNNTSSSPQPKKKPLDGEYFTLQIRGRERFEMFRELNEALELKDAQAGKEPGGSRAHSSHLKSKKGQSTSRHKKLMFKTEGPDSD
Sequence of Tumour suppressor p53/oncoprotein Mdm2 (Q00987 whole entry): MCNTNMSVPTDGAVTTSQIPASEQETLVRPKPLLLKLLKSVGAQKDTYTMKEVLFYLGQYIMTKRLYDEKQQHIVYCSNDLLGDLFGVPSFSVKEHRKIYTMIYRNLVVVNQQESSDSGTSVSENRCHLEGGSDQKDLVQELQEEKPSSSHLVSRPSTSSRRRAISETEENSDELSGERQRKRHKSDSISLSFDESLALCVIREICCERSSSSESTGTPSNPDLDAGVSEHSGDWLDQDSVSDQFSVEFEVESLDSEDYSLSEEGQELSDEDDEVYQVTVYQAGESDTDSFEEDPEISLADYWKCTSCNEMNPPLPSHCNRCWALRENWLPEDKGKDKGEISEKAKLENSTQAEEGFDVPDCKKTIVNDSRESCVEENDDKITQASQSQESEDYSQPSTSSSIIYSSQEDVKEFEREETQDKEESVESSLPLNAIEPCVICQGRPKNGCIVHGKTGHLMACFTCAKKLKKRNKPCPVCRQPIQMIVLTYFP
The test system of another series is HeLa. Kind of series: Cellular uptake in human HeLa cells at 10 uM after 2 hrs by FACS analysis relative to control. The series is classed as ADME, cell-based. Summed up:
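HeLa cells were exposed to fluorescein-labelled peptides at 10 μM and analysed by flow cytometry (FACS). Uptake was read as mean cellular fluorescence, shown as representative histograms, and normalized for comparison between peptides.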
On the technique in general: Flow cytometry measures light scatter and fluorescence of single cells or particles in a stream.

The IC50 is the concentration at which inhibition is half-maximal. Read a low IC50 as greater potency in that assay. `CC(=O)N[C@@H](CC(C)C)C(=O)N[C@H](C(=O)N[C@@H](Cc1ccccc1)C(=O)N[C@@H](CS)C(=O)N[C@@H](Cc1cnc[nH]1)C(=O)N[C@@H](Cc1ccc(O)cc1)C(=O)N[C@@H](Cc1c[nH]c2ccccc12)C(=O)N[C@@H](C)C(=O)N[C@@H](CCC(N)=O)C(=O)N[C@@H](CC(C)C)C(=O)N[C@@H](CS)C(=O)N[C@@H](CO)C(N)=O)[C@@H](C)O`: in series [1], inhibition was half-maximal at 57 nM (IC50).
Regarding `CC(=O)N[C@@H](CC(C)C)C(=O)N[C@H](C(=O)N[C@@H](Cc1ccccc1)C(=O)N[C@H](CS)C(=O)N[C@@H](Cc1cnc[nH]1)C(=O)N[C@@H](Cc1ccc(O)cc1)C(=O)N[C@@H](Cc1c[nH]c2ccccc12)C(=O)N[C@@H](C)C(=O)N[C@@H](CCC(N)=O)C(=O)N[C@@H](CC(C)C)C(=O)N[C@@H](CS)C(=O)N[C@@H](CO)C(N)=O)[C@@H](C)O`, in series [1], the IC50 stood at 13 nM.
Compound `CC(C)C[C@H](NC(=O)CCCCCNC(=O)c1ccccc1-c1c2ccc(=O)cc-2oc2cc(O)ccc12)C(=O)N[C@H](C(=O)N[C@@H](Cc1ccccc1)C(=O)N[C@@H](CS)C(=O)N[C@@H](Cc1cnc[nH]1)C(=O)N[C@@H](Cc1ccc(O)cc1)C(=O)N[C@@H](Cc1c[nH]c2ccccc12)C(=O)N[C@@H](C)C(=O)N[C@@H](CCC(N)=O)C(=O)N[C@@H](CC(C)C)C(=O)N[C@@H](CS)C(=O)N[C@@H](CO)C(N)=O)[C@@H](C)O` registered a Drug uptake in the series on HeLa of 4.5%.
In the series with HeLa, `CC(C)C[C@H](NC(=O)CCCCCNC(=O)c1ccccc1-c1c2ccc(=O)cc-2oc2cc(O)ccc12)C(=O)N[C@H](C(=O)N[C@@H](Cc1ccccc1)C(=O)N[C@H](CS)C(=O)N[C@@H](Cc1cnc[nH]1)C(=O)N[C@@H](Cc1ccc(O)cc1)C(=O)N[C@@H](Cc1c[nH]c2ccccc12)C(=O)N[C@@H](C)C(=O)N[C@@H](CCC(N)=O)C(=O)N[C@@H](CC(C)C)C(=O)N[C@@H](CS)C(=O)N[C@@H](CO)C(N)=O)[C@@H](C)O` yielded a Drug uptake of 3.3%.
